Test results reported in PMC2819033 (Journal of medicinal chemistry, 2009).
Where two headings read alike, the source gives them in different places.

Columns and labels:
[1] = n-octanol/water partition coefficient, shake flask method; format: physicochemical; details: values of the aqua complexes
Procedure, shortened: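 Partition was measured by the shake-flask method. For the octanol phase, UV/vis was read at each complex's absorption maximum against n-octanol standards from 1 to 100 μM. For the aqueous phase, ruthenium was measured by ICP-MS (101Ru and 102Ru) with external calibration from 1 to 30 ppb. These samples were prepared in 5% HNO3 with 1 ppb 185Re as internal standard.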

[2] = tested on: SW480 (colon carcinoma) cells; test: MTT assay, SW480 cells; format: cell-based, Human; details: read-out: IC50 SW480, 96 h exposure
Procedure, shortened: (§1)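 Cells were kept in MEM with 10% heat-inactivated FBS, 1 mM pyruvate, 4 mM L-glutamine and 1% NEAA at 37 °C, 5% CO2. Seeding by trypsinization was SW480 2.5 × 103 and A2780 5.0 × 10^3 cells/well, with 24 h preincubation and 96 h exposure to serial dilutions. MTT was added for 4 h, formazan dissolved in DMSO, and read at 550 nm (reference 690 nm). IC50 was interpolated from T/C curves using ≥3 experiments, ≥6 replicates each.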

[3] = tested on: A2780 (ovarian carcinoma) cells; test: MTT assay, A2780 cells; format: cell-based, Human; details: read-out: IC50 A2780, 96 h exposure
Procedure, shortened: as §1

[4] = tested on: guanosine 5′-monophosphate (GMP); test: Nucleotide binding by 1H and 31P NMR, GMP; details: ratio complex/nucleotide
[5] = tested on: adenosine 5′-monophosphate (AMP); test: Nucleotide binding by 1H and 31P NMR, AMP; details: ratio complex/nucleotide
[6] = tested on: cytidine 5′-monophosphate (CMP); test: Nucleotide binding by 1H and 31P NMR, CMP
[7] = tested on: thymidine 5′-monophosphate (TMP); test: Nucleotide binding by 1H and 31P NMR, TMP
[8] = tested on: uridine 5′-monophosphate (UMP); test: Nucleotide binding by 1H and 31P NMR, UMP
[9] = mononuclear analogue; cited from earlier work
[10] = tested on: A2780 (ovarian carcinoma) cells; details: read-out: IC50 A2780; cited from earlier work
[11] = tested on: 5637 (bladder cancer) cells; test: Crystal violet assay, 5637; format: cell-based, Human; details: read-out: IC50 5637, 96 h
Procedure, shortened: (§2)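 Crystal violet assay after 24 h preincubation. Adherent cells grown in RPMI with 10% heat-inactivated FBS and penicillin/streptomycin at 37 °C, 5% CO2; MCF-7 medium also had 1 mM sodium pyruvate and 1% nonessential amino acids. Seeding was 1.0 × 10^3 cells/well, or 250 cells/well for LCLC-103H. 20 mM DMF stocks were diluted 1000-fold in medium with 10% FCS for 96 h exposure. Bound dye was redissolved in 70% ethanol and read at 570 nm.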

[12] = tested on: 5637-oxo oxoplatin-resistant cells; test: Crystal violet assay, 5637-oxo; format: cell-based, Human; details: for Resistance factor 5637-oxo: 5637-oxo versus 5637; for IC50: read-out: IC50 5637-oxo, crystal violet, 96 h, oxoplatin-resistant line
Procedure, shortened: (§3)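 Resistant sublines were derived in-house by weekly exposure to rising oxoplatin concentrations over several months. Cells grew as adherent cultures in RPMI with 10% heat-inactivated FBS and penicillin/streptomycin at 37 °C, 5% CO2. After seeding at 1.0 × 10^3 cells/well and 24 h preincubation, cells had 96 h exposure to 20 mM DMF stocks diluted 1000-fold in medium. Crystal violet was redissolved in 70% ethanol and read at 570 nm.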

[13] = tested on: SISO (cervical cancer) cells; test: Crystal violet assay, SISO; format: cell-based, Human; details: read-out: IC50 SISO, 96 h
Procedure, shortened: as §2

[14] = tested on: SISO-oxo oxoplatin-resistant cells; test: Crystal violet assay, SISO-oxo; format: cell-based, Human; details: for Resistance factor SISO-oxo: SISO-oxo versus SISO; for IC50: read-out: IC50 SISO-oxo, crystal violet, 96 h, oxoplatin-resistant line
Procedure, shortened: as §3

[15] = tested on: KYSE70 (esophagus cancer) cells; test: Crystal violet assay, KYSE70; format: cell-based, Human; details: read-out: IC50 KYSE70, 96 h
Procedure, shortened: as §2

[16] = tested on: KYSE70-oxo oxoplatin-resistant cells; test: Crystal violet assay, KYSE70-oxo; format: cell-based, Human; details: for Resistance factor KYSE70-oxo: KYSE70-oxo versus KYSE70; for IC50: read-out: IC50 KYSE70-oxo, crystal violet, 96 h, oxoplatin-resistant line
Procedure, shortened: as §3

[17] = tested on: LCLC-103H (lung cancer) cells; details: read-out: IC50 LCLC-103H; crystal violet; cited from earlier work
[18] = tested on: A-427 (lung cancer) cells; details: read-out: IC50 A-427; crystal violet; cited from earlier work
[19] = tested on: RT-4 (bladder cancer) cells; details: read-out: IC50 RT-4; crystal violet; cited from earlier work
[20] = tested on: DAN-G (pancreatic cancer) cells; details: read-out: IC50 DAN-G; crystal violet; cited from earlier work
[21] = tested on: LCLC-103H (lung cancer) cells; test: Crystal violet assay, LCLC-103H; format: cell-based, Human; details: read-out: IC50 LCLC-103H, 96 h
Procedure, shortened: as §2

[22] = tested on: A-427 (lung cancer) cells; test: Crystal violet assay, A-427; format: cell-based, Human; details: read-out: IC50 A-427, 96 h
Procedure, shortened: as §2

[23] = tested on: RT-4 (bladder cancer) cells; test: Crystal violet assay, RT-4; format: cell-based, Human; details: read-out: IC50 RT-4, 96 h
Procedure, shortened: as §2

[24] = tested on: MCF-7 (breast cancer) cells; test: Crystal violet assay, MCF-7; format: cell-based, Human; details: read-out: IC50 MCF-7, 96 h
Procedure, shortened: as §2

[25] = tested on: DAN-G (pancreatic cancer) cells; test: Crystal violet assay, DAN-G; format: cell-based, Human; details: read-out: IC50 DAN-G, 96 h
Procedure, shortened: as §2

Row | Structure (SMILES) | log Poct/water ICP-MS [1] | log Poct/water UV/vis [1] | IC50 [2] [µM] | IC50 [3] [µM] | IC50 [11] [µM] | Resistance factor 5637-oxo [12] | IC50 [12] [µM] | IC50 [13] [µM] | Resistance factor SISO-oxo [14] | IC50 [14] [µM] | IC50 [15] [µM] | Resistance factor KYSE70-oxo [16] | IC50 [16] [µM] | further results
1 | Cc1ccc(C(C)C)cc1.Cc1occc(=O)c1[O-].[Cl-].[Ru+2] [[RuCl(cym)(mal)] 8, chlorido(maltolato-κO^2)(η^6-p-cymene)ruthenium(II)] |  |  | > 100 |  |  |  |  |  |  |  |  |  |  | pKa values [9]: 9.23; IC50 [10]: > 100 µM
2 | N.N.[Cl][Pt][Cl] [cisplatin] |  |  |  |  | 0.37 ± 0.01 | 2.9 | 1.1 ± 0.4 | 0.28 ± 0.04 | 2.1 | 0.58 ± 0.08 | 0.72 ± 0.11 | 2.4 | 1.7 ± 0.4 | IC50 [17]: 0.9 ± 0.19 µM; IC50 [18]: 1.96 ± 0.54 µM; IC50 [19]: 1.61 ± 0.16 µM; IC50 [20]: 0.73 ± 0.34 µM
3 | CCCn1ccc(=O)c([O-])c1C.Cc1ccc(C(C)C)cc1.[Cl-].[Ru+2] [compound 7, chlorido[2-methyl-3-(oxo-κO)-1-propyl-4(1H)-pyridinonato-κO4](η^6-p-cymene)ruthenium(II)] |  |  | 42 ± 1 | 88 ± 12 |  |  |  |  |  |  |  |  |  | 
4 | N.N.[Cl-].[Cl-].[OH-].[OH-].[Pt+4] [oxoplatin] |  |  |  |  | 3.1 ± 1.5 | 3.4 | 10.6 ± 1.3 | 1.7 ± 0.4 | 3.1 | 5.2 ± 0.9 | 4.2 ± 2.8 | 2.1 | 8.8 ± 5.2 | IC50 [21]: 17.2 ± 5.1 µM; IC50 [22]: 13 ± 2.7 µM; IC50 [23]: 26 ± 8 µM; IC50 [24]: 5.5 ± 1.1 µM; IC50 [25]: 11.8 ± 3.2 µM

Further lines, with some results ahead:

Row | log Poct/water ICP-MS [1] | log Poct/water UV/vis [1] | IC50 [2] [µM] | IC50 [3] [µM] | Structure (SMILES) | IC50 [11] [µM] | Resistance factor 5637-oxo [12] | IC50 [12] [µM] | IC50 [13] [µM] | Resistance factor SISO-oxo [14] | IC50 [14] [µM] | IC50 [15] [µM] | Resistance factor KYSE70-oxo [16] | IC50 [16] [µM] | further results
5 | −1.42 | −1.42 | 76 ± 4 | 84 ± 3 | Cc1c([O-])c(=O)ccn1CCn1ccc(=O)c([O-])c1C.Cc1ccc(C(C)C)cc1.Cc1ccc(C(C)C)cc1.[Cl-].[Cl-].[Ru+2].[Ru+2] [1c, 1,2-Bis{chlorido[3-(oxo-κO)-2-methyl-4(1H)-pyridinonato-κO4](η ^6-p-cymene)ruthenium(II)}ethane] |  |  |  |  |  |  |  |  |  | 
6 | −1.28 | −1.23 | 2.5 ± 0.2 | 5.7 ± 0.5 | Cc1c([O-])c(=O)ccn1CCCCCCCCn1ccc(=O)c([O-])c1C.Cc1ccc(C(C)C)cc1.Cc1ccc(C(C)C)cc1.[Cl-].[Cl-].[Ru+2].[Ru+2] [5c, 1,8-Bis{chlorido[3-(oxo-κO)-2-methyl-4(1H)-pyridinonato-κO4](η ^6-p-cymene)ruthenium}octane] |  |  |  |  |  |  |  |  |  | formation of GMP adducts [4]: proceeded rapidly and quantitatively up to a ratio of 2:1; formation of AMP adducts [5]: proceeded rapidly and quantitatively up to a ratio of 2:1; reaction with CMP [6]: no reaction was observed; reaction with TMP [7]: no reaction was observed; reaction with UMP [8]: no reaction was observed
